MrgX1 agonist = agonists of human MrgX1 receptor, primary screen, HEK293 cells, Fluo-4 calcium flux; Fluo-4 calcium fluorescence, agonist mode; active compounds read high; B-score at 10 µM; hit rate 0.44% among 310,000; AID 588627, 2011;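 active = calcium response B-score plate-corrected fluorescence ratio at least 3 library SD, with starting fluorescence B-score inside 5 SD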
Target sequence (Q96LB2 whole entry, looked up): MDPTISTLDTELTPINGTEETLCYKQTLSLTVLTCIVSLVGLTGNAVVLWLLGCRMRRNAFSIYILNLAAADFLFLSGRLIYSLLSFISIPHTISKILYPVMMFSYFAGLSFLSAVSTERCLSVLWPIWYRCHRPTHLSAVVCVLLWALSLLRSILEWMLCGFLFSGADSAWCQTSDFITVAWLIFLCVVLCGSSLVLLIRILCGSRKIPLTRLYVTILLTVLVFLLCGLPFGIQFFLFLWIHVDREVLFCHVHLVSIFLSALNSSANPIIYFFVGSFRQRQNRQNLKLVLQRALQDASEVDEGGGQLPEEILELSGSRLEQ
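Test system: Stable human MrgX1 HEK293 cell line | Schedule: Overnight plating before 1 h dye loading | Read-out basis: Baseline-normalised fluorescence change ratio, B-scored | Detection: Kinetic calcium dye fluorescence, Fluo-4 NW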
MrgX1 antagonist = antagonists of human MrgX1 receptor, primary screen, HEK293 cells, Fluo-4 calcium flux. hit rate 1.3% among 310,000. AID 588676, 2011. BAM8-22 antagonism; active compounds read low. B-score at 10 µM. Mas-related G-protein coupled receptor member X1 (Homo sapiens), Q96LB2;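 active = calcium-response B-score plate-corrected more than 3 library SD below zero, starting fluorescence within 5 deviations, no agonist response on first addition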;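 note: peak minus trough fluorescence over baseline after final BAM8-22 challenge near maximal dose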
RGS4 inh = RGS4 inhibitors, primary screen, cell-based, HEK293 M3R inducible RGS4, calcium flux; Regulator of G-protein signaling 4 (Homo sapiens), P49798; Fluo-4 calcium flux; active compounds read high; triggered by carbachol at its EC20; B-score at 10 µM; hit rate 0.45% among 310,000; AID 463165, 2010;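 active = B-score, a plate-corrected calcium signal, over three deviations above library mean, with baseline fluorescence within five deviations of library mean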;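 note: RGS4 expression induced by doxycycline in cells with stable M3 receptor; B-score is computed from the integrated fluorescence ratio over baseline after carbachol; higher B-score means a larger calcium signal and so more RGS4 inhibition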
Target sequence (P49798 whole entry, looked up): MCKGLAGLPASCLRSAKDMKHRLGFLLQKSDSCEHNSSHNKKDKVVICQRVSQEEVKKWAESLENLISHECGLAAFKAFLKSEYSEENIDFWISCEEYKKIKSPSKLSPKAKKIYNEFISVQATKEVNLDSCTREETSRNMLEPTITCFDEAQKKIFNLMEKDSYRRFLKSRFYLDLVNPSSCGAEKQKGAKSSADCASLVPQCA
MrgX1 allo act = positive allosteric modulators of MrgX1, primary screen, HEK293 cells, Fluo-4 calcium flux. AID 588675, 2011. FDSS; active compounds read high. B-score at 10 µM. hit rate 0.63% among 310,000;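 active = plate-corrected calcium response at least 3 library SD above typical, normal starting fluorescence, not activating the receptor alone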;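 note: compound read alongside a low EC10 to EC30 dose of BAM8-22 agonist; peak minus trough fluorescence over baseline measured at the second addition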
RGS4 pot = RGS4 potentiators or activators, primary screen, cell-based, HEK293 M3R inducible RGS4, calcium flux. carbachol calcium flux Fluo4; active compounds read low. B-score at 10 µM. hit rate 0.92% among 310,000. AID 463111, 2010;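 active = B-score of the integrated calcium signal more than 4 SD below the library mean, with starting fluorescence not abnormally high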;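 note: negative B-score means reduced calcium response which marks RGS4 activation or potentiation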
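Also added: carbachol at ECmax as muscarinic agonist stimulus; Assay system: HEK293 cells with stable M3R and inducible RGS4; Timing: overnight RGS4 induction, 30 min dye load 37 °C, 20 min compound RT; Measured by: Fluo4-AM (2 µM) calcium-flux fluorescence, kinetic read.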
The depositor's hits bear a star; i = inactive; . = no result shown. In the library only some 3.5% were active in any assay of this set; here they are far more common.

SMILES | MrgX1 agonist | MrgX1 antagonist | RGS4 inh | MrgX1 allo act | RGS4 pot
O=C(Nc1ccccc1-c1ccccc1)NC1CC2CCCC(C1)N2CCc1ccccc1 (stereo not drawn) | i | i | i | i | -7.1*
CC[C@H]1OC(=O)[C@H](C)[C@@H](O[C@H]2C[C@@](C)(OC)[C@@H](O)[C@H](C)O2)[C@H](C)[C@@H](O[C@@H]2O[C@H](C)C[C@H](N(C)C)[C@H]2O)[C@](C)(O)C[C@@H](C)C(=O)[C@H](C)[C@@H](O)[C@]1(C)O | i | i | i | i | i
Cc1ccc2[nH]c3c(c2c1)CCN1C(=O)OC(C)(C)C31C (stereo not drawn) | i | i | i | i | i
O=[N+]([O-])c1cnc(Sc2ccncn2)s1 | i | i | i | i | -9.8*
O=C(Nc1c2c(nn1-c1ccc(F)cc1)CS(=O)(=O)C2)c1ccc(Br)o1 | i | i | i | i | i
CN(C)CCCN(C(=O)c1ccc(S(=O)(=O)N(C)C2CCCCC2)cc1)c1nc2ccc(Br)cc2s1 | i | i | i | i | -8.7*
Clc1ccc2c(c1)CCc1cccnc1C2=C1CCNCC1 | i | i | i | i | -7.2*
CCOc1ccc2nc3cc(NCc4ccc(OC)cc4)ccc3c(N)c2c1 | i | i | i | i | -7.6*
CCNc1nc(N2CCCC2)nc(N2CCCC2)n1 | i | i | i | i | i
O=[N+]([O-])c1ccc(C2(O)CN(c3ccccc3)C3=[N+]2CCS3)cc1 (stereo not drawn) | i | i | i | i | i
C#CCOCCOCCOCCNc1nc(N2CCN(C(=O)CCCCCCCCCCNC(=O)[C@H](CCCCN)n3cc(CCO)nn3)CC2)nc(N2CCN(C(=O)CCCCCCCCCCNC(=O)[C@H](CCCN=C(N)N)n3cc(C[C@@H](C)CC)nn3)CC2)n1 | 153* | i | . | i | .
O=C(CC(C(=O)O)c1ccc(Cl)cc1)c1ccc(Cl)c(Cl)c1 (stereo not drawn) | i | i | i | i | i
O=c1ccc2cc3c([nH]c4ccc(Br)cc43)oc-2c1O | i | i | i | 11* | i
O=S(=O)(c1ccc(Cl)cc1)N1CCN(Cc2c[nH]c3ccccc23)CC1 | i | i | i | i | -7.5*
Cc1ccc(-n2c(N)c(C(=O)Nc3ccccc3F)sc2=S)cc1C | i | i | i | i | i
O=C(N/N=C/c1ccc(OC(F)F)cc1)c1ccc(Br)cc1 | i | -5.3* | i | i | i
CC(=O)Nc1ccc(NC(=S)Nc2ccc(Br)cc2)cc1 | i | i | i | i | i
CCCCN(CCCC)CCCN1CC(=O)N2[C@@H](Cc3c([nH]c4ccccc34)C2(C)C)C1=O | i | i | i | i | -8.4*
Cc1ccc(OCC(=O)NC(=S)Nc2ccc(Br)cn2)cc1C | i | i | i | i | i
O=C(/C=C/c1ccc(Cl)cc1)c1cccnc1 | i | i | i | i | i
Clc1ccccc1C1CC(c2ccccc2)=Nc2ccccc2N1 (stereo not drawn) | i | i | i | i | -7.4*
COc1ccc(/C=C2\N=C3CCCCCN3C2=O)cc1OC | i | -4.7* | i | i | i
CCOC(=O)C1=C(O)c2ccccc2C(=O)/C1=C\c1ccc(C)cc1 | 28* | i | . | i | .
Cc1ccccc1OCCNc1ccc(C(F)(F)F)cc1[N+](=O)[O-] | i | i | i | i | i
C#CCOCCOCCOCCNc1nc(N2CCN(C(=O)CCCCCCCCCCNC(=O)[C@H]([C@@H](C)CC)n3cc(CCCCCN)nn3)CC2)nc(N2CCN(C(=O)CCCCCCCCCCNC(=O)[C@H](CCCCN)n3cc(CCCC(=O)O)nn3)CC2)n1 | i | i | . | i | .
SMILES | MrgX1 agonist | MrgX1 antagonist | RGS4 inh | MrgX1 allo act | RGS4 pot
COc1ccc(Oc2nc(Oc3ccc(OC)cc3)nc(Oc3ccc(OC)cc3)n2)cc1 | i | -6.5* | i | i | i
CC(=O)C(C)n1c(CN(C)Cc2ccccc2)nc2c1c(=O)n(C)c(=O)n2C (stereo not drawn) | i | i | i | i | i
CCOc1cc(/C=C2/C(=O)ON=C2C)ccc1O | 33* | i | i | i | i
CCc1ccccc1N(CC(=O)NCc1ccco1)C(=O)CCC(=O)Nc1nccs1 | i | i | i | i | i
CC(=O)N(C)c1ccc(NC(=O)Nc2ccc(C)cc2)cc1 | i | i | i | i | i
Cc1ccc(Cl)cc1N1CCN(C(=O)c2cc3c(=O)n(C)c4ccccc4c3n2C)CC1 | i | i | i | i | -7.2*
COC(=O)c1ccc(C(=O)OC)c(NC(=O)CCC(=O)O)c1 | i | i | i | i | i
N#Cc1ccc(NC(=O)CNc2cc(S(=O)(=O)N3CCOCC3)ccc2NCC2CCCO2)cc1 (stereo not drawn) | i | i | i | 6.6* | i
CCOc1ccc(N(CC(=O)N2CCOCC2)S(=O)(=O)c2ccc(F)cc2)cc1 | i | i | i | i | i
COc1ccc(C(=O)Cc2cc3ccccc3oc2=O)cc1 | i | i | i | i | i
CN(C)Cc1c(-c2ccc(Cl)cc2)nc2ccc(Cl)cn12 | i | i | i | i | i
CC(=O)CCc1ccc(OCCCCN2CCC(Cc3ccccc3)CC2)cc1 | i | i | i | i | -7.2*
COc1ccc(/C=C/C(=O)N2CCN(c3ccccn3)CC2)c2ccccc12 | i | i | i | i | i
NC(=S)Nc1cccc(Cl)c1 | i | i | i | i | i
CN(C)c1ccc(/C=C/c2nc3ccccc3s2)cc1 | i | -6.3* | i | i | -7.5*
O=C(/C=C/c1cccc(Br)c1)c1ccc2c(c1)OCO2 | i | i | i | 8.3* | i
S=c1[nH]nc(-c2ccc(Cl)cc2Cl)n1-c1ccccc1 | i | i | i | i | i
N#Cc1nc(COc2ccccc2)oc1N1CCOCC1 | i | i | i | i | -7.2*
Cc1ccc2cc(C3CC(c4ccco4)=NN3S(=O)(=O)c3ccccc3)c(Cl)nc2c1 (stereo not drawn) | 38* | i | i | i | i
CC(=O)N1CCN(c2ccc(NC(=O)c3ccc([N+](=O)[O-])cc3Cl)cc2)CC1 | i | i | i | i | i
O=C(NCC(c1ccco1)N1CCCC1)c1ccccc1Sc1ccc(C(F)(F)F)cc1[N+](=O)[O-] (stereo not drawn) | i | i | i | i | -9*
CC(/C=N/NC(=O)Cc1cccn1C)=C\c1ccccc1 | i | i | i | 12* | i
Cc1ccc(S(=O)(=O)N(C)c2ccc(C(=O)N(CC(C)C)C3CCS(=O)(=O)C3)cc2)cc1 (stereo not drawn) | i | i | i | i | i
